Converted amounts (≈) assume the structure as drawn.
Columns and labels:
Assay type in all cases: functional
Klebsiella pneumoniae = assay: Antibacterial activity against Klebsiella pneumoniae at 250 ug/ml after 48 hrs by agar well diffusion technique; settings: read-out: IZ
Procedure, shortened: (§1)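 Cup-plate agar well diffusion on nutrient agar, set for 1–1.5 h. Cups of 10 mm were bored with a sterile cork borer, and test solution was added by sterile syringe. Plates were incubated at 37 °C for 48 h. The read-out was inhibition zone diameter in mm, graded 0–6 mild, 7–13 moderate and 14–26 efficacy. Ciprofloxacin was the standard; 10% DMSO served as solvent control.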

Candida albicans [1] = assay: Antifungal activity against Candida albicans at 250 ug/ml after 48 hrs by agar well diffusion technique; settings: read-out: IZ
Nakaseomyces glabratus [2] = assay: Antifungal activity against Candida glabrata HO3 at 250 ug/ml after 48 hrs by agar well diffusion technique; settings: read-out: IZ
Nakaseomyces glabratus [3] = assay: Antifungal activity against Candida glabrata HO3 after 48 hrs by agar well diffusion technique
Pichia kudriavzevii [4] = assay: Antifungal activity against Candida krusei GO3 after 48 hrs by agar well diffusion technique
Staphylococcus aureus = assay: Antibacterial activity against Staphylococcus aureus 209p at 250 ug/ml after 48 hrs by agar well diffusion technique; settings: read-out: IZ; procedure, shortened: as §1
Escherichia coli = assay: Antibacterial activity against Escherichia coli ESS 2231 at 250 ug/ml after 48 hrs by agar well diffusion technique; settings: read-out: IZ; procedure, shortened: as §1
Aspergillus fumigatus = assay: Antifungal activity against Aspergillus fumigatus at 250 ug/ml after 48 hrs by agar well diffusion technique; settings: read-out: IZ; procedure, shortened: as §1
Candida albicans [5] = assay: Antifungal activity against Candida albicans after 48 hrs by agar well diffusion technique
Proteus vulgaris = assay: Antibacterial activity against Proteus vulgaris at 250 ug/ml after 48 hrs by agar well diffusion technique; settings: read-out: IZ; procedure, shortened: as §1
Pichia kudriavzevii [6] = assay: Antifungal activity against Candida krusei GO3 at 250 ug/ml after 48 hrs by agar well diffusion technique; settings: read-out: IZ

Row | Compound | zone of inhibition at 250 µg/mL (Klebsiella pneumoniae) [mm] | zone of inhibition at 250 µg/mL (Candida albicans [1]) [mm] | zone of inhibition at 250 µg/mL (Nakaseomyces glabratus [2]) [mm] | MIC50 (Nakaseomyces glabratus [3]) [µg/mL] | MIC50 (Pichia kudriavzevii [4]) [µg/mL] | zone of inhibition at 250 µg/mL (Staphylococcus aureus) [mm] | zone of inhibition at 250 µg/mL (Escherichia coli) [mm] | zone of inhibition at 250 µg/mL (Aspergillus fumigatus) [mm] | MIC50 (Candida albicans [5]) [µg/mL] | zone of inhibition at 250 µg/mL (Proteus vulgaris) [mm] | zone of inhibition at 250 µg/mL (Pichia kudriavzevii [6]) [mm]
1 | O=C(/C=C/C=C/c1ccccc1)c1ccc(N2CCNCC2)cc1 | 5 | 9 | 6 | 75 (≈ 236 µM) | 60 (≈ 188 µM) | 10 | 16 | 14 | 90 (≈ 283 µM) | 8 | 14
2 | O=C(/C=C/c1ccccc1)c1ccc(N2CCNCC2)cc1 | 18 | 24 | 24 | 7.57 (≈ 25.9 µM) | 5.38 (≈ 18.4 µM) | 22 | 24 | 22 | 4.56 (≈ 15.6 µM) | 20 | 24
3 | O=C(/C=C/c1ccccc1)c1cc(Cl)sc1Cl | 18 | 26 | 26 | 4.65 (≈ 16.4 µM) | 3.17 (≈ 11.2 µM) | 18 | 20 | 24 | 2.22 (≈ 7.84 µM) | 22 | 26
4 | Cc1cccc(/C=C/C(=O)c2ccc(N3CCNCC3)cc2)c1 | 16 | 16 | 22 | 9.94 (≈ 32.4 µM) | 5.69 (≈ 18.6 µM) | 24 | 22 | 20 | 6.89 (≈ 22.5 µM) | 20 | 24
5 | Cc1ccc(/C=C/C(=O)c2ccc(N3CCNCC3)cc2)cc1 | 14 | 22 | 24 | 7.66 (≈ 25 µM) | 7.02 (≈ 22.9 µM) | 16 | 14 | 18 | 8.75 (≈ 28.6 µM) | 14 | 22
6 | COc1ccc(/C=C/C(=O)c2cc(Cl)sc2Cl)cc1 | 16 | 20 | 18 | 16.4 (≈ 52.3 µM) | 18.2 (≈ 58 µM) | 14 | 18 | 22 | 5 (≈ 16 µM) | 14 | 18
7 | O=C(/C=C/c1ccc(Cl)cc1)c1cc(Cl)sc1Cl | 8 | 24 | 14 | 40 (≈ 126 µM) | 70 (≈ 220 µM) | 14 | 16 | 18 | 4.65 (≈ 14.6 µM) | 14 | 22
8 | COc1ccc(/C=C/C(=O)c2ccc(N3CCNCC3)cc2)cc1 | 16 | 22 | 18 | 16.2 (≈ 50.4 µM) | 50 (≈ 155 µM) | 24 | 22 | 18 | 9.12 (≈ 28.3 µM) | 14 | 14
9 | COc1cc(/C=C/C(=O)c2ccc(N3CCNCC3)cc2)cc(OC)c1OC | 9 | 9 | 9 | 60 (≈ 157 µM) | 75 (≈ 196 µM) | 6 | 8 | 12 | 65 (≈ 170 µM) | 6 | 12
10 | Cc1cccc(/C=C/C(=O)c2cc(Cl)sc2Cl)c1 | 10 | 10 | 14 | 65 (≈ 219 µM) | 42.3 (≈ 142 µM) | 11 | 20 | 20 | 51.1 (≈ 172 µM) | 6 | 22
11 | O=C(/C=C/c1ccc(Cl)cc1)c1ccc(N2CCNCC2)cc1 | 14 | 18 | 14 | 60 (≈ 184 µM) | 60 (≈ 184 µM) | 18 | 22 | 12 | 55 (≈ 168 µM) | 16 | 20
12 | O=C(/C=C/c1cccc([N+](=O)[O-])c1)c1ccc(N2CCNCC2)cc1 | 14 | 16 | 18 | 16.8 (≈ 49.8 µM) | 18.6 (≈ 55 µM) | 24 | 26 | 20 | 6.75 (≈ 20 µM) | 18 | 18
13 | Cc1ccc(/C=C/C(=O)c2cc(Cl)sc2Cl)cc1 | 8 | 16 | 12 | 80 (≈ 269 µM) | 70 (≈ 236 µM) | 12 | 16 | 6 | 70 (≈ 236 µM) | 9 | 10
14 | COc1cc(/C=C/C(=O)c2cc(Cl)sc2Cl)cc(OC)c1OC | 6 | 6 | 20 | 45.1 (≈ 121 µM) | 40.1 (≈ 108 µM) | 12 | 14 | 14 | 78 (≈ 209 µM) | 12 | 22
15 | O=C(/C=C/c1cccc([N+](=O)[O-])c1)c1cc(Cl)sc1Cl | 20 | 18 | 14 | 50 (≈ 152 µM) | 50 (≈ 152 µM) | 24 | 22 | 16 | 5.97 (≈ 18.2 µM) | 18 | 12
16 | O=C(/C=C/C=C/c1ccccc1)c1cc(Cl)sc1Cl | 7 | 8 | 16 | 60 (≈ 194 µM) | 55.6 (≈ 180 µM) | 9 | 16 | 20 | 75 (≈ 243 µM) | 11 | 16
17 | O=C(O)c1cn(C2CC2)c2cc(N3CCNCC3)c(F)cc2c1=O [CIPROFLOXACIN] | 24 | – | – | – | – | 22 | – | 24 | – | 24 | –
18 | OC(Cn1cncn1)(Cn1cncn1)c1ccc(F)cc1F [FLUCONAZOLE] | – | 29 | 29 | 50 (≈ 163 µM) | 50 (≈ 163 µM) | – | – | – | 50 (≈ 163 µM) | – | 29
